In assay [1] the test system is Escherichia coli. The assay can be described thus: Antibacterial activity against Escherichia coli NKE1365 harboring deletion mutation in acrB and mdtABC protein. The class given is functional.
Assay [2] concerns Escherichia coli. Briefly: Antibacterial activity against Escherichia coli NKE158 harboring deletion mutation in acrB protein and vector expressing cpxAR gene. The class given is functional.
Assay [3] deals with Escherichia coli. Briefly: Antibacterial activity against Escherichia coli NKE1367 harboring deletion mutation in acrB, mdtABC protein and plasmid expressing nlpE gene. The class given is functional.
For assay [4], the system named is Escherichia coli. Briefly: Antibacterial activity against Escherichia coli NKE126 harboring deletion mutation in acrB and acrD protein. It is filed as functional.
For assay [5], the system named is Escherichia coli. The assay can be described thus: Antibacterial activity against Escherichia coli NKE1359 harboring deletion mutation in acrB protein and plasmid expressing BADnlpE gene in presence of increasing concentration of arabinose. The class given is functional, organism-based. An outline of the steps: (§1)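 ΔacrB host carrying empty pBAD33 or pBAD33 with nlpE under the arabinose-inducible PBAD promoter. MICs of oxacillin, cloxacillin, nafcillin, cefamandole, aztreonam, novobiocin, deoxycholate and kanamycin were measured with arabinose at several concentrations from 0 to 10,000 μM. Each MIC determination was repeated at least three times.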

For assay [6], the system named is Escherichia coli. Briefly: Antibacterial activity against Escherichia coli NKE96 harboring deletion mutation in acrB protein. It is filed as functional.
For assay [7], the system named is Escherichia coli. Briefly: Antibacterial activity against Escherichia coli NKE1368 harboring deletion mutation in acrB, acrD and mdtABC genes and carrying empty pHSG398 vector.
In assay [8] the test system is Escherichia coli. The assay can be described thus: Antibacterial activity against Escherichia coli NKE160 harboring deletion mutation in acrB protein and vector expressing tolC gene. It is filed as functional.
In assay [9] the test system is Escherichia coli. Briefly: Antibacterial activity against Escherichia coli NKE1316 harboring deletion mutation in acrB, acrD and mdtABC protein. The class given is functional.
For assay [10], the system named is Escherichia coli. The assay can be described thus: Antibacterial activity against Escherichia coli NKE155 harboring deletion mutation in acrB protein and plasmid expressing nlpE gene. The class given is functional.
Assay [11] concerns Escherichia coli. Briefly: Antibacterial activity against Escherichia coli NKE154 harboring vector expressing acrB deletion mutant. The class given is functional.
The test system of assay [12] is Escherichia coli. The assay can be described thus: Antibacterial activity against Escherichia coli NKE128 harboring deletion mutation in acrB and tolC protein. It is filed as functional.
Assay [13] has as its system Escherichia coli. Briefly: Antibacterial activity against Escherichia coli NKE1355 harboring deletion mutation in acrB protein and plasmid expressing BAD gene in presence of increasing concentration of arabinose. It is filed as functional, organism-based. In a few lines: as §1
Assay [14] relates to Escherichia coli. The assay can be described thus: Antibacterial activity against Escherichia coli NKE1369 harboring deletion mutation in acrB, acrD, mdtABC protein and plasmid expressing nlpE gene. The class given is functional.
For assay [15], the system named is Escherichia coli. The assay can be described thus: Antibacterial activity against Escherichia coli NKE157 harboring deletion mutation in acrB, acrD protein and plasmid expressing nlpE gene. It is filed as functional.
Assay [16] deals with Escherichia coli. The assay can be described thus: Antibacterial activity against Escherichia coli NKE1366 harboring deletion mutation in acrB and vector expressing mdtABC gene. The class given is functional.
Assay [17] concerns Escherichia coli. Briefly: Antibacterial activity against Escherichia coli NKE161 harboring deletion mutation in acrB protein, vector expressing tolC gene and plasmid expressing nlpE gene. It is filed as functional.
The test system of assay [18] is Escherichia coli. The assay can be described thus: Antibacterial activity against Escherichia coli NKE127 harboring deletion mutation in acrB and cpxAR protein. It is filed as functional.
Assay [19] has as its system Escherichia coli. The assay can be described thus: Antibacterial activity against Escherichia coli NKE156 harboring deletion mutation in acrB protein and vector expressing acrD gene. The class given is functional.
Assay [20] has as its system Escherichia coli. The assay can be described thus: Antibacterial activity against Escherichia coli NKE159 harboring deletion mutation in acrB, cpxAR protein and plasmid expressing nlpE gene. It is filed as functional.

Molecules are shown by their SMILES. ≈ marks a conversion by molar mass, not a printed value. Calls of active or inactive are those of the source. No cut-off for these calls is given here.

On to `Cc1onc(-c2ccccc2)c1C(=O)N[C@@H]1C(=O)N2[C@@H]1SC(C)(C)[C@@H]2C(=O)O` [OXACILLIN], for which the MIC (commonly the lowest concentration found to suppress growth) in assay [1] came to 1 µg/mL (≈ 2.49 µM); in [2], 0.5 µg/mL (≈ 1.25 µM); in [3] it was 4 µg/mL (≈ 9.96 µM); in assay [4], 0.5 µg/mL (≈ 1.25 µM); in assay [6], 1 µg/mL (≈ 2.49 µM); in assay [7], 0.5 µg/mL (≈ 1.25 µM). Also, the minimum inhibitory concentration (MIC) in assay [8] was found to be 0.5 µg/mL (≈ 1.25 µM); in assay [9], 0.5 µg/mL (≈ 1.25 µM); in [10], 8 µg/mL (≈ 19.9 µM); in assay [11], 1 µg/mL (≈ 2.49 µM); in [12], 0.5 µg/mL (≈ 1.25 µM); in assay [14], 0.5 µg/mL (≈ 1.25 µM). The MIC in assay [15] was 2 µg/mL (≈ 4.98 µM); in assay [16], 1 µg/mL (≈ 2.49 µM); in assay [17], 0.5 µg/mL (≈ 1.25 µM); in [18] it was 0.5 µg/mL (≈ 1.25 µM); in [19], 0.5 µg/mL (≈ 1.25 µM); in assay [20], 0.5 µg/mL (≈ 1.25 µM). Further, the outcome in [5] was inactive. Besides, the outcome in [13] was Active.
As to `CCOc1ccc2ccccc2c1C(=O)N[C@@H]1C(=O)N2[C@@H]1SC(C)(C)[C@@H]2C(=O)O` [NAFCILLIN], the minimal inhibitory concentration (MIC) in [1] amounted to 1 µg/mL (≈ 2.41 µM); in [2] it was 1 µg/mL (≈ 2.41 µM); in assay [3], 4 µg/mL (≈ 9.65 µM); in assay [4], 1 µg/mL (≈ 2.41 µM); in assay [6], 2 µg/mL (≈ 4.83 µM); in [7], 1 µg/mL (≈ 2.41 µM). Further, the minimum inhibitory concentration (MIC) in assay [8] was 1 µg/mL (≈ 2.41 µM); in assay [9] it was 1 µg/mL (≈ 2.41 µM); in assay [10], 16 µg/mL (≈ 38.6 µM); in [11], 2 µg/mL (≈ 4.83 µM); in assay [12] it was 1 µg/mL (≈ 2.41 µM); in assay [14] it was 1 µg/mL (≈ 2.41 µM). Besides, the MIC in assay [15] was found to be 4 µg/mL (≈ 9.65 µM); in assay [16], 1 µg/mL (≈ 2.41 µM); in [17] it was 1 µg/mL (≈ 2.41 µM); in assay [18] it was 1 µg/mL (≈ 2.41 µM); in [19] it was 1 µg/mL (≈ 2.41 µM); in assay [20] it was 1 µg/mL (≈ 2.41 µM). Moreover, the result in assay [5] was inactive. Moreover, in [13], the result was Active.
On to `NC[C@H]1O[C@H](O[C@H]2[C@H](O)[C@@H](O[C@H]3O[C@H](CO)[C@@H](O)[C@H](N)[C@H]3O)[C@H](N)C[C@@H]2N)[C@H](O)[C@@H](O)[C@@H]1O` [KANAMYCIN], for which the MIC stood at 2 µg/mL (≈ 4.13 µM) in assay [1]; 1 µg/mL (≈ 2.06 µM) in assay [2]; 8 µg/mL (≈ 16.5 µM) in assay [3]; 2 µg/mL (≈ 4.13 µM) in assay [4]; 2 µg/mL (≈ 4.13 µM) in assay [6]; 2 µg/mL (≈ 4.13 µM) in [7]. Further, the minimal inhibitory concentration (MIC) came out at 1 µg/mL (≈ 2.06 µM) in [8]; 2 µg/mL (≈ 4.13 µM) in assay [9]; 8 µg/mL (≈ 16.5 µM) in [10]; 2 µg/mL (≈ 4.13 µM) in assay [11]; 1 µg/mL (≈ 2.06 µM) in assay [12]; 4 µg/mL (≈ 8.26 µM) in assay [14]. The minimal inhibitory concentration (MIC) in assay [15] was 4 µg/mL (≈ 8.26 µM); in assay [16], 2 µg/mL (≈ 4.13 µM); in assay [17] it was 2 µg/mL (≈ 4.13 µM); in [18], 1 µg/mL (≈ 2.06 µM); in assay [19] it was 2 µg/mL (≈ 4.13 µM); in assay [20] it was 1 µg/mL (≈ 2.06 µM). Besides, in [5], the result was inactive. Also, the outcome in assay [13] was Active.

The values above are taken from ChEMBL document CHEMBL1255456, “Effect of NlpE overproduction on multidrug resistance in Escherichia coli” (2010).
